Data set [1] concerns the target Dihydroorotate dehydrogenase (quinone), mitochondrial (Mus musculus, UniProt O35435). Description: Inhibition of mouse DHODH (amino acid residues 30 to 396) expressed in Escherichia coli BL21 cells assessed as orotic acid production using dihydroorotate as substrate by DCIP dye-based assay. The essentials: (§1)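 Assay buffer 100 mM Hepes pH 8.0, 150 mM NaCl, 10% glycerol, 0.1% Triton, with 0.2 mM DHO, 0.02 mM CoQD and 0.12 mM DCIP. DCIP reduction read at 600 nm, 25 °C, started with 2–10 nM enzyme. Inhibitor 0.01–100 μM in 3-fold steps, triplicate. IC50 from a three-parameter fit of vi/vo.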

A short description of data set [2]: Inhibition of dog DHODH (amino acid residues 48 to 414) expressed in Escherichia coli BL21 cells assessed as orotic acid production using dihydroorotate as substrate by DCIP dye-based assay. On the set-up: species or system Canis lupus familiaris. The essentials: as §1
A short description of data set [3]: Partition coefficient, log D of the compound at pH 7.4 by chromatography. Format: physicochemical. As to conditions: octanol/water. The essentials:
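LogD at pH 7.4 estimated from chromatographic retention, compared against standards of known partition coefficient.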

For another data set, the system named is Plasmodium falciparum. Nature of the data set: Antimalarial activity against Plasmodium falciparum 3D7 infected in RBC after 72 hrs by SYBR green dye based flow cytometry. Format: functional, organism-based. The following applies: 3D7, 72 h.
Data set [4] concerns the target T1, Dihydroorotate dehydrogenase (Plasmodium falciparum, UniProt Q54A96).
T1 sequence (Q54A96 whole entry): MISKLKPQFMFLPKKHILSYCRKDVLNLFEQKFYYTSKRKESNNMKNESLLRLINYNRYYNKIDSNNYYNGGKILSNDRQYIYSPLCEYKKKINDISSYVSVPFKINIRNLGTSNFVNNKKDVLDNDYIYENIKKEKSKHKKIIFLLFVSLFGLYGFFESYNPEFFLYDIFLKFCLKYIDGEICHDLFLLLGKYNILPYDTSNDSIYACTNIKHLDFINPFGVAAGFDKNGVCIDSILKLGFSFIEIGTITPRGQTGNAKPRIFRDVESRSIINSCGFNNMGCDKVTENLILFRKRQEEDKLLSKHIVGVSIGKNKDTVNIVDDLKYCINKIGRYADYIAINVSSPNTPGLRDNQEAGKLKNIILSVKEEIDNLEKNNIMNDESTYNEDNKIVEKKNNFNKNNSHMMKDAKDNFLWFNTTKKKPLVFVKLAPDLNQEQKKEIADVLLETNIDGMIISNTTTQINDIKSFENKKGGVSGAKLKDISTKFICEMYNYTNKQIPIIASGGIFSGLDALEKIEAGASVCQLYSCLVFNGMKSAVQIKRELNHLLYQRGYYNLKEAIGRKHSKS
Description: Inhibition of N-terminal His6-tagged recombinant Plasmodium falciparum DHODH (amino acid residues 158 to 569) expressed in Escherichia coli BL21 cells assessed as orotic acid production using dihydroorotate as substrate by DCIP dye-based assay. The gist of the method: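 The assay buffer was 100 mM Hepes pH 8.0, 150 mM NaCl, 10% glycerol, 0.1% Triton, with 0.2 mM DHO, 0.02 mM CoQD and 0.12 mM DCIP. Runs started with 2–10 nM enzyme at 25 °C, reading A600 initial rates. Inhibitor was 0.01–100 μM in 3-fold steps, in triplicate. IC50 came from a three-parameter log[I]-response fit.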

For data set [5], the target named is T2, Dihydroorotate dehydrogenase (quinone), mitochondrial (Homo sapiens, UniProt Q02127). Description: Inhibition of C-terminal His6-tagged human DHODH (amino acid residues 30 to 396) expressed in Escherichia coli BL21 cells assessed as orotic acid production using dihydroorotate as substrate by DCIP dye-based assay. The gist of the method:
as §1

The target in data set [6] is T3, Dihydroorotate dehydrogenase (quinone), mitochondrial (Rattus norvegicus, UniProt Q63707). Description: Inhibition of rat DHODH (amino acid residues 30 to 396) expressed in Escherichia coli BL21 cells assessed as orotic acid production using dihydroorotate as substrate by DCIP dye-based assay. The essentials: as §1
Data set [7] addresses T1, Dihydroorotate dehydrogenase. Nature of the data set: Binding affinity to Plasmodium falciparum DHODH by isothermal titration calorimetry. The gist of the method: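 ITC at 30 °C in 10 mM Hepes pH 7.8, 20 mM NaCl, 5% glycerol, 1 mM LDAO, 0.2% DMSO. PfDHODH (5–10 μM) in the cell was titrated with 50 μM inhibitor. Triplicate runs.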
Data set [8] is described as follows: Inhibition of C-terminal His6-tagged human DHODH (amino acid residues 30 to 396) L46A mutant expressed in Escherichia coli BL21 cells assessed as orotic acid production using dihydroorotate as substrate by direct assay in presence of oxygen depleting system.
Data set [9] is described as follows: Inhibition of C-terminal His6-tagged human DHODH (amino acid residues 30 to 396) H56A mutant expressed in Escherichia coli BL21 cells assessed as orotic acid production using dihydroorotate as substrate by direct assay in presence of oxygen depleting system.
Data set [10] can be described thus: Inhibition of C-terminal His6-tagged human DHODH (amino acid residues 30 to 396) R136A mutant expressed in Escherichia coli BL21 cells assessed as orotic acid production using dihydroorotate as substrate by direct assay in presence of oxygen depleting system.
Data set [11] in a line: Inhibition of C-terminal His6-tagged human DHODH (amino acid residues 30 to 396) L359A mutant expressed in Escherichia coli BL21 cells assessed as orotic acid production using dihydroorotate as substrate by direct assay in presence of oxygen depleting system.
The subject of data set [12] is BL21. Nature of the data set: Ratio of IC50 for C-terminal His6-tagged human DHODH (amino acid residues 30 to 396) R136A mutant expressed in Escherichia coli BL21 cells to IC50 for C-terminal His6-tagged wild type human DHODH (amino acid residues 30 to 396) expressed in Escherichia coli BL21 cells.
The test system of data set [13] is BL21. Description: Ratio of IC50 for C-terminal His6-tagged human DHODH (amino acid residues 30 to 396) L46A mutant expressed in Escherichia coli BL21 cells to IC50 for C-terminal His6-tagged wild type human DHODH (amino acid residues 30 to 396) expressed in Escherichia coli BL21 cells.
In data set [14] the test system is BL21. Description: Ratio of IC50 for C-terminal His6-tagged human DHODH (amino acid residues 30 to 396) L359A mutant expressed in Escherichia coli BL21 cells to IC50 for C-terminal His6-tagged wild type human DHODH (amino acid residues 30 to 396) expressed in Escherichia coli BL21 cells.
Data set [15] deals with T2, Dihydroorotate dehydrogenase (quinone), mitochondrial. Description: Inhibition of C-terminal His6-tagged human DHODH (amino acid residues 33 to 396) expressed in Escherichia coli BL21 cells assessed as orotic acid production using dihydroorotate as substrate by direct assay in presence of oxygen depleting system.
Data set [16] concerns BL21. Description: Selectivity ratio of IC50 for C-terminal His6-tagged human DHODH (amino acid residues 30 to 396) expressed in Escherichia coli BL21 cells to IC50 for N-terminal His6-tagged recombinant Plasmodium falciparum DHODH (amino acid residues 158 to 569) expressed in Escherichia coli BL21 cells.
Data set [17] addresses T3, Dihydroorotate dehydrogenase (quinone), mitochondrial. Description: Binding affinity to rat DHODH by isothermal titration calorimetry. The essentials: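 Run at 30 °C in 10 mM Hepes pH 7.8, 20 mM NaCl, 5% glycerol, 1 mM LDAO, 0.2% DMSO. Rat DHODH (5–8 μM) in the cell, titrated with 50 μM inhibitor. Triplicate runs, analysed with NITPIC and SEDPHAT.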

The values that follow come from ChEMBL document CHEMBL3286300, “Fluorine modulates species selectivity in the triazolopyrimidine class of Plasmodium falciparum dihydroorotate dehydrogenase inhibitors” (J Med Chem, 2014).

Molecules are shown by their SMILES.

T2 sequence (Q02127 whole entry, the tested form may be a part): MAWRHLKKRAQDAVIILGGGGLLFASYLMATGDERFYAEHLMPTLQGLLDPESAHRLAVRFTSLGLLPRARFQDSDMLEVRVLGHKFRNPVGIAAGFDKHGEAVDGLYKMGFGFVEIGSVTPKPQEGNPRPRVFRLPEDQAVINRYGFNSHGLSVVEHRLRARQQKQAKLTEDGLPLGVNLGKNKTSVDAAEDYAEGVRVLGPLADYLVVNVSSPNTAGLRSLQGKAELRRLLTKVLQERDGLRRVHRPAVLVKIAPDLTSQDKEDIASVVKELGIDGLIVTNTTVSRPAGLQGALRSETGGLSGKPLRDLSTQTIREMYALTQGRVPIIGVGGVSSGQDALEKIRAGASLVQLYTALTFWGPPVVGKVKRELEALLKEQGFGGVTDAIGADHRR
T3 sequence (Q63707 whole entry, the tested form may be a part): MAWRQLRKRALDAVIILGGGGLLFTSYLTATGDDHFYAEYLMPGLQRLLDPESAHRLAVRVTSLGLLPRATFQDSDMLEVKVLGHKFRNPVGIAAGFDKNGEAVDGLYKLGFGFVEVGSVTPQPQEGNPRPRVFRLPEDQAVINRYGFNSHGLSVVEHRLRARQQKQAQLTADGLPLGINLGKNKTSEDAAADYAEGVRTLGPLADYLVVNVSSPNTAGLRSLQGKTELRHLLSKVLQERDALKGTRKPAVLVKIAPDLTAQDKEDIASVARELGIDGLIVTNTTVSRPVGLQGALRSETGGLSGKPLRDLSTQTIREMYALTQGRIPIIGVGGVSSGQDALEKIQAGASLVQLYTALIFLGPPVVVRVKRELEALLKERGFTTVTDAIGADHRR
Chain of Dihydroorotate dehydrogenase (quinone), mitochondrial (Mus musculus, UniProt O35435) (O35435 whole entry, the tested form may be a part): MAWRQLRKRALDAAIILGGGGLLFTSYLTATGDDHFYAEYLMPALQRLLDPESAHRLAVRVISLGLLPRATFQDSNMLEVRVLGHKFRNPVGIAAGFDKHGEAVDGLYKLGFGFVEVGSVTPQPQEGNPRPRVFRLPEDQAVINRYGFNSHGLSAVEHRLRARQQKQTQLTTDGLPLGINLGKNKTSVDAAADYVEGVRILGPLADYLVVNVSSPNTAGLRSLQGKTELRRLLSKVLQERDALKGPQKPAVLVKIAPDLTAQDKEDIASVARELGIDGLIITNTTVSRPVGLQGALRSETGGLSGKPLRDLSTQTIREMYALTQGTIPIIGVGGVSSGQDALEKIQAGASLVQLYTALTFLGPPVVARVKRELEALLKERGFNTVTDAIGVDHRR

For the compound `Cc1cc(Nc2ccc(C(F)(F)F)cc2)n2ncnc2n1`, the IC50 in [1] and in data set [2] was more than 100000 nM in each case. The compound further displayed a log distribution coefficient (logD) in [3] of 3.55.
Take `Cc1cc(Nc2cc(F)c(C(F)(F)F)c(F)c2)n2nc(C(F)(F)F)nc2n1`: the 50% inhibitory concentration (IC50) in data set [1] stood at 88 nM; with Plasmodium falciparum it was 1.8 nM; in data set [4], 22 nM; in data set [5], 1600 nM; in data set [6], 49 nM; in data set [2], 320 nM. In addition, the IC50 in data set [8] was more than 100000 nM; in [9], 900 nM; in data set [10] it was more than 100000 nM; in [11], 35000 nM; in data set [15] it was 2100 nM. Besides, the Kd in [7] worked out at 9.6 nM. Also, in [3], the logD was 5.01. Moreover, the Ratio IC50 in the data set on BL21 [12] was determined as 50; in the data set with BL21 [13] it was 50; in the data set on BL21 [14], 10.
Regarding `Cc1cc(Nc2cc(F)c(C(F)(F)F)c(F)c2)n2ncnc2n1`, the IC50 in [1] is more than 30000 nM; in data set [5] it was more than 100000 nM; in data set [6] it was 37000 nM; in data set [2], more than 100000 nM. Also, in the data set with BL21 [16], the Ratio IC50 is more than 769.
Consider `Cc1cc(Nc2ccc(C(F)(F)F)cc2)n2nc(C(F)(F)F)nc2n1`, for which the IC50 in [1] was 9700 nM; with Plasmodium falciparum it was 6.3 nM; in data set [5], more than 100000 nM; in [6] it was 3500 nM; in [2], 86000 nM.
For the compound `Cc1cc(Nc2ccc(C(F)(F)F)cc2)n2nc(C(C)(F)F)nc2n1`, the IC50 in the data set with Plasmodium falciparum was 3.6 nM; in data set [4], 46 nM; in [5] it was more than 100000 nM; in data set [2], more than 100000 nM; in data set [8], more than 100000 nM; in data set [9] it was more than 100000 nM. The concentration for half-maximal inhibition (IC50) in [10], in [11] and in data set [15] was more than 100000 nM each time. For the same compound, binding in data set [7] was put at a Kd of 27 nM. The compound further had a logD in data set [3] of 4.05.
Consider `Cc1cc(Nc2ccc(C(F)(F)F)c(F)c2)n2nc(C(C)(F)F)nc2n1`, for which the IC50 in [1] worked out at 1600 nM; in the data set with Plasmodium falciparum it was 3.9 nM; in data set [4], 35 nM; in data set [5], 17000 nM; in data set [6] it was 800 nM; in data set [2], 7200 nM. Moreover, the half-inhibitory concentration (IC50) is more than 100000 nM in data set [8]; 67000 nM in [9]; more than 100000 nM in data set [10]; more than 100000 nM in data set [11]; 45000 nM in [15]. This compound also yielded a Kd in data set [7] of 9.8 nM. The logD in [3] amounted to 4.25.
As for `Cc1cc(Nc2cc(F)c(C(F)(F)F)c(F)c2)n2nc(C(C)(F)F)nc2n1`, the IC50 in data set [1] was 180 nM; in the data set on Plasmodium falciparum it was 12 nM; in data set [4] it was 20 nM; in data set [5] it was 2100 nM; in data set [6], 130 nM; in data set [2], 700 nM. Further, the IC50 in data set [8] was more than 100000 nM; in [9], 5300 nM; in data set [10] it was more than 100000 nM; in [11], more than 100000 nM; in data set [15], 2700 nM. Further, the equilibrium dissociation constant (Kd) in data set [7] stood at 5.1 nM; in data set [17], 48 nM. The logD in data set [3] is reported as 4.46. The Ratio IC50 was 50 with BL21 [12], 50 in the data set with BL21 [13], more than 50 in the data set on BL21 [14] and 100 with BL21 [16].
